Data taken from ChEMBL document CHEMBL4261559, “Small molecule piperazinyl-benzimidazole antagonists of the gonadotropin-releasing hormone (GnRH) receptor” (Medchemcomm, 2017).

Biological target: T1, Gonadotropin-releasing hormone receptor (Homo sapiens, UniProt P30968)
T1 sequence (P30968 whole entry): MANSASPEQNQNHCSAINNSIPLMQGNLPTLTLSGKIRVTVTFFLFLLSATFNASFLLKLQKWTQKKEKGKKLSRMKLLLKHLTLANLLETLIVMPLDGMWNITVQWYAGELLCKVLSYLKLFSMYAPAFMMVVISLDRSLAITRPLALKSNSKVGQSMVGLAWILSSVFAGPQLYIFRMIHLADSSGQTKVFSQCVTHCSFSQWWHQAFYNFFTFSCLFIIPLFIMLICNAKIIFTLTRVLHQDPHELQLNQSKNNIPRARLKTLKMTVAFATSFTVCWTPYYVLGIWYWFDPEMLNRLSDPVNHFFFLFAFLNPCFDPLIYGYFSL
Assay: Antagonist activity at N-terminal FLAG-tagged human full-length GnRHR expressed in HEK293T cells assessed as inhibition of GnRH-induced calcium mobilization preincubated for 15 mins followed by agonist addition by FLIPR assay
Type: functional, cell-based
Conditions: not given
With `CC(C)(C)c1ccc(-c2nc3c(N4CCN(Cc5cn(-c6ccc(F)cc6)nn5)CC4)cccc3[nH]2)cc1` the IC50 was 20000 nM and the Ki was 410 nM.
For `CC(C)(C)c1ccc(-c2nc3c(N4CCN(Cc5cn([C@@H]6O[C@H](CO)[C@@H](O)[C@H](O)[C@H]6O)nn5)CC4)cccc3[nH]2)cc1`, the IC50 was > 10000 nM and the Ki was > 1000 nM.
With `CC(C)(C)c1ccc(-c2nc3c(N4CCN(CCF)CC4)cccc3[nH]2)cc1` the IC50 was 12600 nM and the Ki was 254 nM.
Molecule `CC(C)(C)c1ccc(-c2nc3c(N4CCN(Cc5cn(CCF)nn5)CC4)cccc3[nH]2)cc1` has an IC50 of 794 nM and a Ki of 13.8 nM.
For `CC(C)(C)c1ccc(-c2nc3c(N4CCN(Cc5cn(-c6nc7ccccc7[nH]6)nn5)CC4)cccc3[nH]2)cc1`, the IC50 was 5010 nM and the Ki was 104 nM.
Work on `CC(=O)N[C@@H]1[C@@H](OC(C)=O)[C@H](OC(C)=O)[C@@H](COC(C)=O)O[C@H]1n1cc(CN2CCN(c3cccc4[nH]c(-c5ccc(C(C)(C)C)cc5)nc34)CC2)nn1` yielded an IC50 of 7940 nM and a Ki of 157 nM.
`C#CCN1CCN(c2cccc3[nH]c(-c4ccc(C(C)(C)C)cc4)nc23)CC1` showed an IC50 of 20000 nM and a Ki of 395 nM.
With `CC(C)(C)OC(=O)N[C@@H](Cn1cc(CN2CCN(c3cccc4[nH]c(-c5ccc(C(C)(C)C)cc5)nc34)CC2)nn1)C(=O)O` the IC50 was 10000 nM and the Ki was 186 nM.
`COc1cc(OC)c(NC(=O)c2ccc(Cc3cc4c(cc3C)C(C)(C)CCC4(C)C)o2)c(OC)c1` gave an IC50 of 1000 nM and a Ki of 19 nM.
For `CC(C)(C)c1ccc(-c2nc3c(N4CCN(Cc5cccc6nccnc56)CC4)cccc3[nH]2)cc1`, the IC50 was 631 nM and the Ki was 12.2 nM.

Tested on: not listed separately
Assay: Thermodynamic solubility of compound in simulated gastric fluid at pH 1.2 after 24 hrs by LC-QTOFMS analysis
Type: physicochemical
Conditions: simulated gi fluid, pH 1.2, 24 h
Method in brief: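 Solid sample was suspended in 450 uL of buffer to about 2 mg/mL and shaken at 200 RPM for 24 h at ambient temperature (22.6-25.0 °C). The suspension was filtered, and the filtrate was diluted as needed (undiluted up to 10000x). Filtrate was quantified by LC-QTOFMS against a calibration curve prepared from a 10 mM DMSO stock. Two reference standards were run in triplicate in each medium.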
`CC(C)(C)c1ccc(-c2nc3c(N4CCN(Cc5cn(CCF)nn5)CC4)cccc3[nH]2)cc1` showed a Therm_solubility of 2.098 µg/mL.
